Measurements taken from ChEMBL document CHEMBL1154485, “Novel 2-aryl-naphtho[1,2-d]oxazole derivatives as potential PTP-1B inhibitors showing antihyperglycemic activities” (Eur J Med Chem, 2009).

Legend:
[1] = tested on: Rattus norvegicus; experiment: Antihyperglycemic activity against sucrose-challenged streptozotocin-induced fasted Sprague-Dawley rat assessed as reduction in blood glucose at 100 mg/kg, po administered 30 mins before sucrose challenge measured after 24 hrs post sucrose dose relative to control; type: functional; design: scale not given: the % may be the effect or the level left
Procedure, shortened: (§1)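 Male Sprague Dawley rats, 160 ± 20 g, overnight fasted, given streptozotocin 45 mg/kg i.p. in citrate buffer pH 4.5. Rats at 144-270 mg/dl glucose after 48 h were used, 5-6 per group. Oral dose 100 mg/kg in 1.0% gum acacia, sucrose 2.5 g/kg 30 min later. Glucose read at 30-300 min and 24 h. Activity derived from AUC versus control.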

[2] = tested on: Rattus norvegicus; experiment: Antihyperglycemic activity against sucrose-challenged streptozotocin-induced fasted Sprague-Dawley rat assessed as reduction in blood glucose at 100 mg/kg, po administered 30 mins before sucrose challenge measured after 5 hrs post sucrose dose relative to control; type: functional; design: scale not given: the % may be the effect or the level left; procedure, shortened: as §1
[3] = tested on: Rattus norvegicus; experiment: Antihyperglycemic activity against sucrose-loaded Charles-Foster Wistar albino rat assessed as reduction in blood glucose at 100 mg/kg, po administered 30 mins before sucrose challenge relative to control; type: functional; design: scale not given: the % may be the effect or the level left
Procedure, shortened: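 Male Charles Foster/Wistar rats, 160 ± 20 g, fasted 16 h, selected at 60e80 mg/dl glucose, groups of 5-6. Compound given orally at 100 mg/kg in 1.0% gum acacia; sucrose 10.0 g/kg orally 30 min later. Glucose read by glucometer at 30-120 min. Percent activity derived from AUC versus vehicle.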

[4] = molecular target: T1, Tyrosine-protein phosphatase non-receptor type 1 (Homo sapiens, UniProt P18031); experiment: Inhibition of PTP1B assessed as residual enzyme activity in presence of Triton X-100
T1 sequence (P18031 whole entry): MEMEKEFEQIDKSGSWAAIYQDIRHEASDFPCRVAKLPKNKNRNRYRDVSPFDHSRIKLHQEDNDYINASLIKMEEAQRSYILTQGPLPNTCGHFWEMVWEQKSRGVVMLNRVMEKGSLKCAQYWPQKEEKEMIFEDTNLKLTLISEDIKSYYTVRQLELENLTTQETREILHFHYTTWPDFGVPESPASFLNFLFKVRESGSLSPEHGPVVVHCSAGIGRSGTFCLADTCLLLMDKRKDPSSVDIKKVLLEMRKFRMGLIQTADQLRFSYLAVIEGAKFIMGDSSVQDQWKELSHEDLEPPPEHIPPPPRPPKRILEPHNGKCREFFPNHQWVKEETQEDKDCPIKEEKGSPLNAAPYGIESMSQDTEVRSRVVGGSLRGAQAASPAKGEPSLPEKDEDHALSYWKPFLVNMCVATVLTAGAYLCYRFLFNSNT
Procedure, shortened: (§2)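 PTP-1B pre-incubated 10 min with compound, with or without 0.01% Triton X-100. Reaction: 10 mM pNPP in 50 mM HEPES pH 7.0 with 1 mM DTT and 2 mM EDTA, 30 min at 37 °C. Stopped with 0.1 N NaOH, p-nitrophenolate read at 410 nm (ε 1.78×10⁴ M⁻¹cm⁻¹). Single-concentration screen was the mean of three independent sets. Sodium orthovanadate served as standard.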

[5] = species on record: Mus musculus; experiment: Antihyperglycemic activity against C57BL/KsBom db/db type 2 diabetic mouse model assessed as decrease in postprandial blood glucose level on day 3 by OGTT relative to control; type: functional; design: concentration or dose not given beside the values
[6] = molecular target: T1, Tyrosine-protein phosphatase non-receptor type 1; experiment: Inhibition of PTP1B assessed as residual enzyme activity; procedure, shortened: as §2
[7] = tested on: Mus musculus; experiment: Antidyslipidemic activity in C57BL/KsBom db/db diabetic mouse assessed as reduction in plasma cholesterol level at 100 mg/kg, po; type: functional; design: scale not given: the % may be the effect or the level left
Procedure, shortened: (§3)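 Male and female C57BL/KsBom-db mice, 12e18 weeks, 40e50 g, ten per experiment, housed by sex at 23 °C on a 12/12 h cycle. Test drug given orally at 100 mg/kg in gum acacia (1.0%); vehicle controls received gum acacia only. Dosing ran 10 days. Effects on triglyceride, cholesterol and HDL are reported as % change.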

[8] = species on record: Mus musculus; experiment: Antihyperglycemic activity against C57BL/KsBom db/db type 2 diabetic mouse model assessed as decrease in postprandial blood glucose level on day 10 by OGTT relative to control; type: functional; design: scale not given: the % may be the effect or the level left
Procedure, shortened: (§4)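 Male and female C57BL/KsBom-db mice, 12e18 weeks, 40e50 g, ten used, vehicle 1.0% gum acacia. Day 6 postprandial protocol: glucose read at -0.5 and 0 h, then at 1, 2, 3, 4 and 6 h after dosing. Day 10 OGTT: overnight fast, drug given at -30 min, glucose 3 g/kg at 0 min, glucose read at 30-120 min.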

[9] = tested on: Mus musculus; experiment: Antidyslipidemic activity in C57BL/KsBom db/db diabetic mouse assessed as increase in high-density lipoprotein cholesterol level at 100 mg/kg, po; type: functional; procedure, shortened: as §3
[10] = tested on: Mus musculus; experiment: Antidyslipidemic activity in C57BL/KsBom db/db diabetic mouse assessed as reduction in plasma triglyceride level at 100 mg/kg, po; type: functional; design: scale not given: the % may be the effect or the level left; procedure, shortened: as §3
[11] = species on record: Mus musculus; experiment: Antihyperglycemic activity against C57BL/KsBom db/db type 2 diabetic mouse model assessed as decrease in postprandial blood glucose level on day 6 by OGTT relative to control; type: functional; design: scale not given: the % may be the effect or the level left; procedure, shortened: as §4

Row | IC50 [4] | Ki [4] | IC50 [6] | Ki [6] | SMILES | Activity [1] | Activity [2] | Activity [3] | Activity [5] | also measured
1 | – | – | – | – | c1ccc2c(c1)ccc1oc(-c3ccc(OCCCN4CCCCC4)cc3)nc12 | 11.2% | 13.4% | 25% | – | –
2 | – | – | – | – | Oc1ccc(-c2nc3c(ccc4ccccc43)o2)cc1 | – | – | 10.8% | – | –
3 | – | – | – | – | COc1ccc(NCCCOc2ccc(-c3nc4c(ccc5ccccc54)o3)cc2)cc1 | – | – | 11.8% | – | –
4 | 3.52 µM | 36.3 µM | 3.5 µM | 34.1 µM | CN(C)CCCOc1ccc(-c2nc3c(ccc4ccccc43)o2)cc1 | 20.3% | 15.6% | 25.2% | 16.7% | –
5 | – | – | – | – | CN(C)C(=N)NC(=N)N [METFORMIN] | 20.2% | – | 12.9% | 11.2% | –
6 | – | – | – | – | CC(=O)Oc1ccc(-c2nc3c(ccc4ccccc43)o2)cc1 | – | – | 16.8% | – | –
7 | – | – | – | – | CCOC(=O)CCCOc1ccc(-c2nc3c(ccc4ccccc43)o2)cc1 | – | – | 9.5% | – | –
8 | – | – | – | – | COc1ccc(Cl)cc1C(=O)NCCc1ccc(S(=O)(=O)NC(=O)NC2CCCCC2)cc1 [GLYBURIDE] | – | 32.8% | 33.9% | 13.6% | –
9 | – | – | – | – | Cc1ccc(NCCCOc2ccc(-c3nc4c(ccc5ccccc54)o3)cc2)cc1 | 15.2% | 14.6% | 17.2% | – | –
10 | 3.56 µM | 28.7 µM | 3.51 µM | 25.1 µM | CN(C)CCOc1ccc(-c2nc3c(ccc4ccccc43)o2)cc1 | 25.7% | 27.9% | 35.9% | 18.9% | Activity [7]: 17.6%; Activity [8]: 23.6%; Activity [9]: 3%; Activity [10]: 10.5%; Activity [11]: 21.4%
11 | – | – | – | – | O=C(O)COc1ccc(-c2nc3c(ccc4ccccc43)o2)cc1 | – | – | 4.6% | – | –
12 | 2.52 µM | 41 µM | 2.5 µM | 44.4 µM | CCCCN(C)CCOc1ccc(-c2nc3c(ccc4ccccc43)o2)cc1 | 18.7% | 17.4% | 35.3% | 22.3% | Activity [7]: 12.2%; Activity [8]: 24.1%; Activity [9]: 1.3%; Activity [10]: 7.5%; Activity [11]: 22.4%
13 | – | – | – | – | ClCCCOc1ccc(-c2nc3c(ccc4ccccc43)o2)cc1 | – | – | 7.4% | – | –
14 | 1.86 µM | 27.1 µM | 1.9 µM | 27.5 µM | c1ccc2c(c1)ccc1oc(-c3ccc(OCCN4CCCCC4)cc3)nc12 | 15.7% | 16.4% | 26.9% | 10.4% | –
15 | – | – | – | – | CCCCCCCCNCCCOc1ccc(-c2nc3c(ccc4ccccc43)o2)cc1 | – | – | 15% | – | –
16 | 4.55 µM | 35.5 µM | 4.6 µM | 35 µM | CCN(CC)CCOc1ccc(-c2nc3c(ccc4ccccc43)o2)cc1 | 9.7% | 11.4% | 21.7% | – | –
17 | – | – | – | – | CCCCN(C)CCCOc1ccc(-c2nc3c(ccc4ccccc43)o2)cc1 | 9.2% | 7.8% | 14.7% | – | –
18 | 3.36 µM | 41 µM | 3.4 µM | 40.5 µM | CCN(CC)CCCOc1ccc(-c2nc3c(ccc4ccccc43)o2)cc1 | 13.6% | 11.5% | 20.5% | 10.8% | –
19 | – | – | – | – | c1ccc2c(c1)ccc1oc(-c3ccc(OCCCN4CCCC4)cc3)nc12 | 12.9% | 12.6% | 17.2% | – | –
20 | 5.7 µM | 37 µM | 5.71 µM | 34.2 µM | c1ccc2c(c1)ccc1oc(-c3ccc(OCCN4CCCC4)cc3)nc12 | – | – | 8.7% | – | –
21 | – | – | – | – | CCOC(=O)COc1ccc(-c2nc3c(ccc4ccccc43)o2)cc1 | – | – | 11.4% | – | –
22 | – | – | – | – | Cc1ccc(S(=O)(=O)NC(=O)NN2CC3CCCC3C2)cc1 (configuration not stated) [GLICLAZIDE] | – | 27.7% | 44.8% | 17.4% | –
23 | – | – | – | – | O=C(O)CCCOc1ccc(-c2nc3c(ccc4ccccc43)o2)cc1 | – | – | 5.8% | – | –
